Results published in ChEMBL document CHEMBL1155278, “3,4-Diaryl-isoxazoles and -imidazoles as potent dual inhibitors of p38alpha mitogen activated protein kinase and casein kinase 1delta” (J Med Chem, 2009).

Key:
[1] = target: Aurora kinase B (Homo sapiens) (UniProt Q96GD4); assay: Inhibition of Aurora B assessed as residual activity at 0.1 uM by Cherenkov counting relative to control in presence of 20 uM ATP
How it was run: (§1)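 Single-concentration screen at 0.1 µM across a panel of 76 protein kinases. Each kinase was run at an ATP concentration approximating its ATP Km. Results are % mean residual activity versus control assays without compound (n = 3 ± SD).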

[2] = target: MAP kinase-interacting serine/threonine-protein kinase 2 (Homo sapiens) (UniProt Q9HBH9); assay: Inhibition of MNK2 assessed as residual activity at 0.1 uM by Cherenkov counting relative to control in presence of 50 uM ATP
Sequence of MAP kinase-interacting serine/threonine-protein kinase 2 (Homo sapiens) (Q9HBH9 whole entry, looked up): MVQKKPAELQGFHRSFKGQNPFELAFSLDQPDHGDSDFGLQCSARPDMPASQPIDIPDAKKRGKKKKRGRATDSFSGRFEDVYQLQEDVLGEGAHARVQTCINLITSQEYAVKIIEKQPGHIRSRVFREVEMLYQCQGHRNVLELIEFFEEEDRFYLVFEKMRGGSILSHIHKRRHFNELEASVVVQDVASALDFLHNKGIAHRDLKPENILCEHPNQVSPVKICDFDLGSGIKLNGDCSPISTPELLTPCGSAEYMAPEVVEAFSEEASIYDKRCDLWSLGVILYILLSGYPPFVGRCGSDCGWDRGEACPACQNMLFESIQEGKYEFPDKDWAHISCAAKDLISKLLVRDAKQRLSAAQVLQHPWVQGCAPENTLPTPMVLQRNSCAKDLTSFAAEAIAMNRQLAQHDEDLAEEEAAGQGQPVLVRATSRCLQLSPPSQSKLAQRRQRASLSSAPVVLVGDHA
How it was run: (§2)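 Single-concentration selectivity screen at 0.1 μM against a panel of 76 protein kinases. Each kinase was run at an ATP level approximating its Km for ATP. Output is mean residual activity as % of the control assay without compound, n = 3 ± SD.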

[3] = target: Glycogen synthase kinase-3 beta (Homo sapiens) (UniProt P49841); assay: Inhibition of GSK3-beta assessed as residual activity at 0.1 uM by Cherenkov counting relative to control in presence of 5 uM ATP; how it was run: as §1
Sequence of Glycogen synthase kinase-3 beta (Homo sapiens) (P49841 whole entry, looked up): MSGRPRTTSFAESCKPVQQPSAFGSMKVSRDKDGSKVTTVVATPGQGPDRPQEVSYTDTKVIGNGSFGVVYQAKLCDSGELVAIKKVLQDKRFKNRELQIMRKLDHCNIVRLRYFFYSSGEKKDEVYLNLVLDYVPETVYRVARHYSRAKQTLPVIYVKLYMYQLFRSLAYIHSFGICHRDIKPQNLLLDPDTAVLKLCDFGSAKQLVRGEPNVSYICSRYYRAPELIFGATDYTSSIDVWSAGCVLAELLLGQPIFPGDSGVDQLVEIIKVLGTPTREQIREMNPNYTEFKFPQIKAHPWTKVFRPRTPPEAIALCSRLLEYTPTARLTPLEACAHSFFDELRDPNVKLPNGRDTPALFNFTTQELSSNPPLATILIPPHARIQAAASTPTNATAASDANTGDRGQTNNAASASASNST

[4] = target: Serine/threonine-protein kinase pim-3 (Homo sapiens) (UniProt Q86V86); assay: Inhibition of PIM3 assessed as residual activity at 0.1 uM by Cherenkov counting relative to control in presence of 20 uM ATP; how it was run: as §2
[5] = target: Insulin receptor (Homo sapiens) (UniProt P06213); assay: Inhibition of histidine-tagged IR assessed as residual activity at 0.1 uM by Cherenkov counting relative to control in presence of 20 uM ATP
Sequence of Insulin receptor (Homo sapiens) (P06213 28-758 limits assumed): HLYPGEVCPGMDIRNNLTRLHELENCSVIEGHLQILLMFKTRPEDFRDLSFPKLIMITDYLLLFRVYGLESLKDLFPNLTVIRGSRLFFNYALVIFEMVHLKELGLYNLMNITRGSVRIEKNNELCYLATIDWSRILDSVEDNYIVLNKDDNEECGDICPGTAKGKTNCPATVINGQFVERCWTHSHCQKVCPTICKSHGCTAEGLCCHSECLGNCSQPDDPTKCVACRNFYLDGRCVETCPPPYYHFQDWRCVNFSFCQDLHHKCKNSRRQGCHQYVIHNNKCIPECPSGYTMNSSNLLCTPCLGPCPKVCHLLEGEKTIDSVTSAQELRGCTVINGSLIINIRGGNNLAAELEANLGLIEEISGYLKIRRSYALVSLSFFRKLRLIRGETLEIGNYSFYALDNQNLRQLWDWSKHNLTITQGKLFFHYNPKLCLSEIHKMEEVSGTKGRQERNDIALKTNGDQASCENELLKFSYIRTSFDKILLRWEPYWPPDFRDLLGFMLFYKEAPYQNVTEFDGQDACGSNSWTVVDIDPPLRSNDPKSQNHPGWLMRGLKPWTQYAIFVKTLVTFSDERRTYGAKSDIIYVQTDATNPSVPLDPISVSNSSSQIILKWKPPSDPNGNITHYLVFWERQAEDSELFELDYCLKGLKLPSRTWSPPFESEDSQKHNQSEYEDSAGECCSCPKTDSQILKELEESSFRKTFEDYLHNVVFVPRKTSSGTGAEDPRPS
Sequence of Insulin receptor (Homo sapiens) (P06213 763-1382 limits assumed): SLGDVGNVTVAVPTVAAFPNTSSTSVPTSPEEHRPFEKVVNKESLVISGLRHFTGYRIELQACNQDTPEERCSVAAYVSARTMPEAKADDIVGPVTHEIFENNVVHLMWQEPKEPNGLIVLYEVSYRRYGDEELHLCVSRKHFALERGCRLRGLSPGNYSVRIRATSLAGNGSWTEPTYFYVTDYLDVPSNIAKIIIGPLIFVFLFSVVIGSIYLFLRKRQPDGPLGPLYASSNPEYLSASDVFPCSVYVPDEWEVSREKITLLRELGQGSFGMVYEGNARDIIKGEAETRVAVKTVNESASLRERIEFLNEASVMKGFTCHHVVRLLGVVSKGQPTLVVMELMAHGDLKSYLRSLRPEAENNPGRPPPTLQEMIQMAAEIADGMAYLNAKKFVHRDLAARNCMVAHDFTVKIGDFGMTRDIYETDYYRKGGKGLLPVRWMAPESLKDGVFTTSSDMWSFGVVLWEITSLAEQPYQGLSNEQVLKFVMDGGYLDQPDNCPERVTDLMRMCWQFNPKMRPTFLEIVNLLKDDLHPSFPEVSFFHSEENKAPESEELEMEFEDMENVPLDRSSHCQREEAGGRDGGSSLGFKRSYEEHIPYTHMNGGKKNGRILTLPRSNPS
How it was run: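 Single-concentration screen at 0.1 μM in a 76-kinase panel. ATP for each kinase was set near its Km for ATP. Residual activity is given as a percentage of control assays without compound, mean of n = 3 ± SD.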

[6] = target: T1, Serine/threonine-protein kinase 3 (Homo sapiens) (UniProt Q13188); assay: Inhibition of MST2 assessed as residual activity at 10 uM by Cherenkov counting relative to control in presence of 20 uM ATP
T1 sequence (whole entry): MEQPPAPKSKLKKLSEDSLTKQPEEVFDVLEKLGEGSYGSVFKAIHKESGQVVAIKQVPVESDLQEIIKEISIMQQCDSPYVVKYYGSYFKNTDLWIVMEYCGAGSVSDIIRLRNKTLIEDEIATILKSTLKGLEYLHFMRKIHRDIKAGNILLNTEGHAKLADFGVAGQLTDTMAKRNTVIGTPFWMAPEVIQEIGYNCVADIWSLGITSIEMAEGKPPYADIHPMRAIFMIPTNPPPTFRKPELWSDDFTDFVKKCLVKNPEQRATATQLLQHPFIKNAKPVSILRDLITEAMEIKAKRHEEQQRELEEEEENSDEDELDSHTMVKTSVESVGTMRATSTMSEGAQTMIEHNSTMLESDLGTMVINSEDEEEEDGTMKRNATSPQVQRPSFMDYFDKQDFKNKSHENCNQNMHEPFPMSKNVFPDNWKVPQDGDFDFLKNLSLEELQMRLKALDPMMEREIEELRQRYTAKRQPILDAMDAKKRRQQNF

[7] = target: Tyrosine-protein kinase Lck (Homo sapiens) (UniProt P06239); assay: Inhibition of Lck assessed as residual activity at 10 uM by Cherenkov counting relative to control in presence of 50 uM ATP
Sequence of Tyrosine-protein kinase Lck (Homo sapiens) (P06239 2-509 limits assumed): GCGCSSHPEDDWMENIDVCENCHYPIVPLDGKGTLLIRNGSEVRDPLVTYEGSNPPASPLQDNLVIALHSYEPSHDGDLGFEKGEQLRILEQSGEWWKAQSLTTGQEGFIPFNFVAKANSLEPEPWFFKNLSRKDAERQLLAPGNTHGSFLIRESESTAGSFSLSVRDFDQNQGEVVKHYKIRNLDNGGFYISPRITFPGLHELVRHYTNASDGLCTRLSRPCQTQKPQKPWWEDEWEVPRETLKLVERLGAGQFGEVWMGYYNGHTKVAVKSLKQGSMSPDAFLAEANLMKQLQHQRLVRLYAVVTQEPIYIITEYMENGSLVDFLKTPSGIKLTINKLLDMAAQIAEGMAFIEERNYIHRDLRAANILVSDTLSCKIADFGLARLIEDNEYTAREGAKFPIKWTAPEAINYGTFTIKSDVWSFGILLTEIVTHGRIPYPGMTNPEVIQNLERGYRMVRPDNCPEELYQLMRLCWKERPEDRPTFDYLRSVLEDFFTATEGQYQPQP

[8] = target: Serine/threonine-protein kinase PLK1 (Homo sapiens) (UniProt P53350); assay: Inhibition of okadaic acid-induced PLK1 assessed as residual activity at 10 uM by Cherenkov counting relative to control in presence of 5 uM ATP
How it was run: (§3)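 Single-concentration profiling at 10 μM in a 78-kinase panel. Kinase activity is expressed as a percentage of control assays run without compound.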

[9] = target: Homeodomain-interacting protein kinase 3 (Homo sapiens) (UniProt Q9H422); assay: Inhibition of HIPK3 assessed as residual activity at 10 uM by Cherenkov counting relative to control
Sequence of Homeodomain-interacting protein kinase 3 (Homo sapiens) (Q9H422 whole entry, looked up): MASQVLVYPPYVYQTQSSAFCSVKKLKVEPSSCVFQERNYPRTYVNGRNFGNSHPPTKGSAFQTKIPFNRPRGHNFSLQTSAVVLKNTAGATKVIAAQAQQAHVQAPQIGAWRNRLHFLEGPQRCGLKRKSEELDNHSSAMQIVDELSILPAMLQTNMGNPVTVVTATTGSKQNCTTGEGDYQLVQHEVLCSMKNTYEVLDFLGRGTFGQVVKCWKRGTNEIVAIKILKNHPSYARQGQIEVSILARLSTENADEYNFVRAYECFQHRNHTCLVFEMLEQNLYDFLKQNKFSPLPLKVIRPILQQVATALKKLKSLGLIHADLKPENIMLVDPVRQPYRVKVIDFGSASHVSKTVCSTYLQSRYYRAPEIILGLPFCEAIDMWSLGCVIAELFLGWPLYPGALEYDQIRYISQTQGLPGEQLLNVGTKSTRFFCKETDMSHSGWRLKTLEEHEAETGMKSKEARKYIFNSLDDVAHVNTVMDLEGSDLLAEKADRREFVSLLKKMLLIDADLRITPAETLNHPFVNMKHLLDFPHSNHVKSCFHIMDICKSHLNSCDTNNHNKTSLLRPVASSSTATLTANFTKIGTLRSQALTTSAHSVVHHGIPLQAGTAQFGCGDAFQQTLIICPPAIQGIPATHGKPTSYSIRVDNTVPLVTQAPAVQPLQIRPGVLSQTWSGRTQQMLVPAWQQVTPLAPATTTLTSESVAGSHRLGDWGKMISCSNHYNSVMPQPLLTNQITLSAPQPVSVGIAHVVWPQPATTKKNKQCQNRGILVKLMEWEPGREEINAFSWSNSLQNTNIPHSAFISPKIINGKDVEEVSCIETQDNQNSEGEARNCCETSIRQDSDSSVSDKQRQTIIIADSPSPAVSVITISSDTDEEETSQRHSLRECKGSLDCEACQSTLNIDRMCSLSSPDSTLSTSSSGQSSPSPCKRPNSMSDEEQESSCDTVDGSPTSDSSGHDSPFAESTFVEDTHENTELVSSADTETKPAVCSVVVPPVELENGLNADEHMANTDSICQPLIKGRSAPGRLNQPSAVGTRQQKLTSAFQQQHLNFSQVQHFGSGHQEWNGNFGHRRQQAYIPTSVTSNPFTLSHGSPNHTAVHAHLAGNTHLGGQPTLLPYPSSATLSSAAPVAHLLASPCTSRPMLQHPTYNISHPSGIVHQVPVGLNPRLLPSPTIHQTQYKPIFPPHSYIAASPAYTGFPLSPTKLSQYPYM
How it was run: (§4)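 Single-point profiling at 10 µM in a panel of 78 protein kinases. Kinase activity is expressed as a percentage relative to control assays without compound.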

[10] = target: T2, Protein kinase C zeta type (Homo sapiens) (UniProt Q05513); assay: Inhibition of PKCzeta assessed as residual activity at 10 uM by Cherenkov counting relative to control in presence of 5 uM ATP; how it was run: as §3
T2 sequence (whole entry): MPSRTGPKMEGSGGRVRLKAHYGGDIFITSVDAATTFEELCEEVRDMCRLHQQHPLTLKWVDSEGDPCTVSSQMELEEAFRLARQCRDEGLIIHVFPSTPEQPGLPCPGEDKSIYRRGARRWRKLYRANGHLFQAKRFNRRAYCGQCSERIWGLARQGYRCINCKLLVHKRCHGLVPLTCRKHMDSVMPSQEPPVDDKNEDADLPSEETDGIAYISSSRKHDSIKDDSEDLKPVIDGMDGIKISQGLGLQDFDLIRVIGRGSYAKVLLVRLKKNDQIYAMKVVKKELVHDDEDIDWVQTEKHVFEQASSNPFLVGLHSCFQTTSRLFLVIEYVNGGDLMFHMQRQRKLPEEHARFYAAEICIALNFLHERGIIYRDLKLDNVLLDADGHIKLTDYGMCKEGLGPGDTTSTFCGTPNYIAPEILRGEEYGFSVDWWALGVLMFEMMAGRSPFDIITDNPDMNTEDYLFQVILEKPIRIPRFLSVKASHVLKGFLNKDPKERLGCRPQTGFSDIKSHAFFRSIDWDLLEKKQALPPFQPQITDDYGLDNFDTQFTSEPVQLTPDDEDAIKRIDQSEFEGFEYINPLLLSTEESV

[11] = target: Glycogen synthase kinase-3 beta (Homo sapiens) (UniProt P49841); assay: Inhibition of GSK3-beta assessed as residual activity at 10 uM by Cherenkov counting relative to control in presence of 5 uM ATP; how it was run: as §4
[12] = target: Tyrosine-protein kinase Yes (Homo sapiens) (UniProt P07947); assay: Inhibition of YES1 assessed as residual activity at 10 uM by Cherenkov counting relative to control in presence of 20 uM ATP; how it was run: as §3
Sequence of Tyrosine-protein kinase Yes (Homo sapiens) (P07947 2-543 limits assumed): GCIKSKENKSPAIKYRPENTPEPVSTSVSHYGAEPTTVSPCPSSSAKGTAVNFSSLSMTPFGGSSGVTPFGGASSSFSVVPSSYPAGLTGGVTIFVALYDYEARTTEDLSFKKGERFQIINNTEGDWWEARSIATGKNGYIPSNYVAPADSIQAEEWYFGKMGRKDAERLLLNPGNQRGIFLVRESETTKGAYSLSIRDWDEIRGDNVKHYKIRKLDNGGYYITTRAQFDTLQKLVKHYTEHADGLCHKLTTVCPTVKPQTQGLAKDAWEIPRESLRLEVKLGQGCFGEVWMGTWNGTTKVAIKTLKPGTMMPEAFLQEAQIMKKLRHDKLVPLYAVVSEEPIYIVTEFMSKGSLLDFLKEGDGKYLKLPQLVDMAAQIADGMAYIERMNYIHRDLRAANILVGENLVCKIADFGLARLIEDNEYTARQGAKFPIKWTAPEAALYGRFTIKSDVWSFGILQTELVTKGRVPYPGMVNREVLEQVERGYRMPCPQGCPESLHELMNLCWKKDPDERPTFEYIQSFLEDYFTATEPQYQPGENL

| Activity [1] | Activity [2] | Activity [3] | Activity [4] | Activity [5] | Activity [6] | Activity [7] | Activity [8] | Activity [9] | Activity [10] | Activity [11] | Activity [12] | SMILES |
| --- | --- | --- | --- | --- | --- | --- | --- | --- | --- | --- | --- | --- |
| 93% | 88% | 101% | 90% | 94% |  |  |  |  |  |  |  | COc1ccc(/C=C/C(=O)Nc2cc(-c3[nH]c([S+](C)[O-])nc3-c3ccc(F)cc3)ccn2)c(OC)c1 (centres undefined) |
|  |  |  |  |  | 95% | 64% | 105% | 100% | 91% | 85% | 101% | CC(C)c1noc(-c2ccc(F)cc2)c1-c1ccncc1 |
|  |  |  |  |  | 95% | 42% | 104% | 92% | 81% | 75% | 82% | CC(C)c1onc(-c2ccc(F)cc2)c1-c1ccncc1 |
| 93% | 85% | 81% | 81% | 94% |  |  |  |  |  |  |  | COc1ccc(/C=C/C(=O)Nc2cc(-c3[nH]c(SC)nc3-c3ccc(F)cc3)ccn2)c(OC)c1 |
